Key:
[1] = target: T1, Cholecystokinin receptor type A (Homo sapiens, UniProt P32238); experiment: Agonist activity at human CCK1 receptor; type: functional
T1 sequence (P32238 whole entry): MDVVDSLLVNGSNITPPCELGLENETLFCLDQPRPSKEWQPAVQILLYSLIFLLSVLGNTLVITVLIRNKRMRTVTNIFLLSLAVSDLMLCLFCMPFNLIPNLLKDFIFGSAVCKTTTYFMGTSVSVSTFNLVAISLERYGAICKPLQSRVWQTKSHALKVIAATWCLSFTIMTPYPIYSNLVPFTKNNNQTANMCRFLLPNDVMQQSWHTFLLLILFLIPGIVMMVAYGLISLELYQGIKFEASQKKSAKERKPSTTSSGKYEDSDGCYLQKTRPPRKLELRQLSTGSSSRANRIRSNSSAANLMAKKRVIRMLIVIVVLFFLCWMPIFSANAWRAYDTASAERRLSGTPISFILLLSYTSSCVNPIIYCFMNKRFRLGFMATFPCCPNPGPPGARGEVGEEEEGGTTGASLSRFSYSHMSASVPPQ
Summary of the method: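 Human CCK1 receptor agonism measured in a CCK_IP3 functional assay with NFAT read-out. Values are means of ≥3 experiments, with standard deviations <75% of the average.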

[2] = target: T1, Cholecystokinin receptor type A; experiment: Inhibition of human CCK1 receptor
[3] = target: T2, Cholecystokinin receptor type A (Homo sapiens) (UniProt P32238); experiment: Agonist activity at human CCK1 receptor relative to cholecystokinin 8; type: functional
T2 sequence (whole entry): T1 sequence (P32238 whole entry)

[4] = Tmax in mouse at 1 mg/kg, iv and 10 mg/kg, po; type: ADME, organism-based; settings: in vivo
Mus musculus [5] = experiment: Suppression of 18 hrs overnight food intake in mouse at 3 mg/kg, po relative to control; type: functional
Summary of the method: (§1)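 Lean mice were dosed orally in 10% Tw80 in water. Overnight food intake was measured and expressed relative to vehicle-dosed mice.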

[6] = target: T3, Cholecystokinin receptor type A (Mus musculus) (UniProt O08786); experiment: Agonist activity at mouse CCK1 receptor relative to cholecystokinin 8; type: functional
T3 sequence (whole entry): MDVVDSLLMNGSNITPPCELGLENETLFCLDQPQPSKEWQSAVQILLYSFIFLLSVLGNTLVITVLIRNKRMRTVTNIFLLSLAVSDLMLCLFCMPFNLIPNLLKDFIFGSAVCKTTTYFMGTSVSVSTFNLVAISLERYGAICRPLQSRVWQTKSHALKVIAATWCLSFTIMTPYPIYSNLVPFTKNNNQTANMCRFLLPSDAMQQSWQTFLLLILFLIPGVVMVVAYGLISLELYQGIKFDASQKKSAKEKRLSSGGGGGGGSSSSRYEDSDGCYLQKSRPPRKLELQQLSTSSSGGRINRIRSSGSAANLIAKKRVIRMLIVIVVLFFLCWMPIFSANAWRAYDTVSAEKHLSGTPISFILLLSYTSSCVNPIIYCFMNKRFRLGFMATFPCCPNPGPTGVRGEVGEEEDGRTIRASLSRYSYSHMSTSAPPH

Mus musculus [7] = experiment: AUC in mouse at 10 mg/kg, po; type: ADME, organism-based, Plasma; set-up: dose 10 mg/kg, route oral; settings: in vivo
Mus musculus [8] = experiment: Suppression of 18 hrs overnight food intake in mouse at 0.3 mg/kg, po relative to control; type: functional; summary of the method: as §1
[9] = target: T4, Cholecystokinin receptor type A (Mus musculus, UniProt O08786); experiment: Agonist activity at mouse CCK1 receptor; type: functional
T4 sequence (O08786 whole entry): T3 sequence (whole entry)
Summary of the method: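 Mouse CCK1 receptor agonism measured in a CCK_IP3 functional assay in K1 cells. Values are means of ≥3 experiments, with standard deviations <75% of the average.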

Mus musculus [10] = experiment: Suppression of 48 hrs overnight food intake in wild type mouse at 3 mg/kg, po relative to control; type: functional
Summary of the method: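 Wild-type and CCK1R^-/- mice received an oral dose of 3 mpk. Food intake was measured at 18 h and 48 h and compared with vehicle.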

[11] = Half life in mouse at 1 mg/kg, iv and 10 mg/kg, po; type: ADME, organism-based; settings: in vivo
Mus musculus [12] = species on record: Mus musculus; experiment: Gastrointestinal toxicity in wild type mouse; type: organism-based; settings: in vivo
[13] = Cmax in mouse at 10 mg/kg, po; type: ADME, organism-based; set-up: dose 10 mg/kg, route oral; settings: in vivo
[14] = Volume of distribution in mouse at 1 mg/kg, iv and 10 mg/kg, po; type: ADME, organism-based; settings: in vivo
Mus musculus [15] = species on record: Mus musculus; experiment: Gastrointestinal toxicity in CCK1 receptor deficient mouse; type: organism-based; settings: in vivo
Mus musculus [16] = experiment: Oral bioavailability in mouse at 10 mg/kg; type: ADME, organism-based; settings: in vivo

| Structure (SMILES) | EC50 [1] | IC50 [2] | Activity [3] | also measured |
| --- | --- | --- | --- | --- |
| CCOc1cccc(-n2cc(C(=O)N3CCN(c4cc(C(=O)O)c5ccccc5c4)C[C@H]3CNS(C)(=O)=O)nc2-c2ccc(C)cc2F)c1 | 0.1 nM | 0.067 nM | 97% |  |
| CCOc1cccc(-n2cc(C(=O)N3CCN(c4cnc5ccccc5c4)C[C@H]3CNS(C)(=O)=O)nc2-c2ccc(C)cc2)c1 | 0.46 nM | 0.73 nM | 117% |  |
| CCOc1cccc(-n2cc(C(=O)N3CCN(c4cnc5ccccc5c4)C[C@@H]3CNC(=O)NC)nc2-c2ccc(C)cc2)c1 | 0.16 nM | 0.56 nM | 70% |  |
| CCOc1cccc(-n2cc(C(=O)N3CCN(c4cc(C(=O)O)c5ccccc5c4)CC3)nc2-c2ccc(C)cc2)c1 |  |  |  | Tmax [4]: 6.7 h; Activity (Mus musculus [5]): 82%; Activity [6]: 103%; AUC (Mus musculus [7]): 0.39 µM·h; Activity (Mus musculus [8]): 18% |
| CCOc1cccc(-n2cc(C(=O)N3CCN(c4cnc5ccccc5c4)C[C@@H]3COC(C)=O)nc2-c2ccc(C)cc2)c1 | 0.25 nM | 0.24 nM | 104% |  |
| CCOc1cccc(-n2cc(C(=O)N3CCN(c4cc(C(=O)O)c5ccccc5c4)C[C@H]3CNC(C)=O)nc2-c2ccc(C)cc2F)c1 | 0.033 nM | 0.058 nM | 70% | Activity (Mus musculus [5]): 18%; Activity [6]: 77%; EC50 [9]: 0.13 nM |
| CCOc1cccc(-n2cc(C(=O)N3CCN(c4cnc5ccccc5c4)C[C@H]3COC(C)=O)nc2-c2ccc(C)cc2)c1 | 0.77 nM | 0.47 nM | 118% |  |
| CCOc1cccc(-n2cc(C(=O)N3CCN(c4cnc5ccccc5c4)C[C@H]3C(=O)NC(C)C)nc2-c2ccc(C)cc2)c1 | 0.14 nM | 0.24 nM | 102% |  |
| CCOc1cccc(-n2cc(C(=O)N3CCN(c4cc(C(=O)O)c5ccccc5c4)C[C@@H]3C(=O)NC(C)C)nc2-c2ccc(C)cc2)c1 | 0.082 nM | 0.11 nM | 94% |  |
| CCOc1cccc(-n2cc(C(=O)N3CCN(c4cc(C(=O)O)c5ccccc5c4)C[C@@H]3CNS(C)(=O)=O)nc2-c2ccc(C)cc2)c1 | 0.095 nM | 0.12 nM | 72% |  |
| CCOc1cccc(-n2cc(C(=O)N3CCN(c4cnc5ccccc5c4)C[C@@H]3CNC(C)=O)nc2-c2ccc(C)cc2)c1 | 0.1 nM | 0.25 nM | 91% |  |
| CCOc1cccc(-n2cc(C(=O)N3CCN(c4cc(C(=O)O)c5ccccc5c4)C[C@H]3C(=O)NC(C)C)nc2-c2ccc(C)cc2F)c1 | 0.071 nM | 0.01 nM | 94% | Tmax [4]: 8 h; Activity (Mus musculus [10]): 85%; Activity (Mus musculus [5]): 92%; Activity [6]: 94%; EC50 [9]: 0.034 nM; half-life [11]: 138 min; AUC (Mus musculus [7]): 0.1 µM·h; Activity (Mus musculus [12]): Toxic; Activity (Mus musculus [8]): 32%; Cmax [13]: 180 nM; Vd [14]: 0.42 L/kg; Activity (Mus musculus [15]): Non-toxic; F (Mus musculus [16]): 4% |
| CCOc1cccc(-n2cc(C(=O)N3CCN(c4cc(C(=O)O)c5ccccc5c4)C[C@H]3C(=O)NC(C)C)nc2-c2ccc(C)cc2)c1 | 0.053 nM | 0.016 nM | 103% | Tmax [4]: 5.5 h; Activity (Mus musculus [5]): 45%; Activity [6]: 110%; EC50 [9]: 0.11 nM; half-life [11]: 150 min; AUC (Mus musculus [7]): 0.15 µM·h; Activity (Mus musculus [8]): 19%; Cmax [13]: 180 nM; Vd [14]: 3.7 L/kg; F (Mus musculus [16]): 11% |
| CCOc1cccc(-n2cc(C(=O)N3CCN(c4cc(C(=O)O)c5ccccc5c4)C[C@H]3CNC(=O)NC)nc2-c2ccc(C)cc2F)c1 | 0.074 nM | 0.097 nM | 90% |  |
| CCOc1cccc(-n2cc(C(=O)N3CCN(c4cc(C(=O)O)c5ccccc5c4)C[C@@H]3COCC(=O)O)nc2-c2ccc(C)cc2)c1 | 0.097 nM | 0.14 nM | 85% |  |
| CCOc1cccc(-n2cc(C(=O)N3CCN(c4cnc5ccccc5c4)C[C@@H]3C(=O)NC(C)C)nc2-c2ccc(C)cc2)c1 | 0.18 nM | 0.21 nM | 87% |  |
| CCOc1cccc(-n2cc(C(=O)N3CCN(c4cnc5ccccc5c4)C[C@H]3COCC(=O)O)nc2-c2ccc(C)cc2)c1 | 0.065 nM | 0.052 nM | 93% |  |
| CCOc1cccc(-n2cc(C(=O)N3CCN(c4cc(C(=O)O)c5ccccc5c4)CC3)nc2-c2ccc(C)cc2F)c1 | 0.055 nM | 0.04 nM |  | Tmax [4]: 0.6 h; Activity (Mus musculus [5]): 86%; Activity [6]: 56%; AUC (Mus musculus [7]): 0.61 µM·h; Activity (Mus musculus [8]): 13% |
| CCOc1cccc(-n2cc(C(=O)N3CCN(c4cnc5ccccc5c4)C[C@@H]3CNS(C)(=O)=O)nc2-c2ccc(C)cc2)c1 | 0.21 nM | 0.43 nM | 100% |  |
| CCOc1cccc(-n2cc(C(=O)N3CCN(c4cnc5ccccc5c4)C[C@H]3CNC(C)=O)nc2-c2ccc(C)cc2)c1 | 0.097 nM | 0.39 nM | 104% |  |
| CCOc1cccc(-n2cc(C(=O)N3CCN(c4cnc5ccccc5c4)C[C@H]3C(=O)NCC(=O)O)nc2-c2ccc(C)cc2)c1 | 0.089 nM | 0.018 nM | 82% | Activity [6]: 99%; EC50 [9]: 0.11 nM |
| CCOc1cccc(-n2cc(C(=O)N3CCN(c4cnc5ccccc5c4)C[C@@H]3COCC(=O)O)nc2-c2ccc(C)cc2)c1 | 0.097 nM | 0.039 nM | 96% | Activity [6]: 84%; EC50 [9]: 0.5 nM |
| CCOc1cccc(-n2cc(C(=O)N3CCN(c4cc(C(=O)O)c5ccccc5c4)C[C@H]3COCC(=O)O)nc2-c2ccc(C)cc2F)c1 | 0.034 nM | 0.041 nM | 106% |  |
| CCOc1cccc(-n2cc(C(=O)N3CCN(c4cc(C(=O)O)c5ccccc5c4)C[C@@H]3CNC(C)=O)nc2-c2ccc(C)cc2)c1 | 0.04 nM | 0.08 nM | 67% |  |
| CCOc1cccc(-n2cc(C(=O)N3CCN(c4cc(C(=O)O)c5ccccc5c4)C[C@@H]3CNC(=O)NC)nc2-c2ccc(C)cc2)c1 | 0.13 nM | 0.08 nM | 74% |  |

— ChEMBL document CHEMBL1157349, “2-Substituted piperazine-derived imidazole carboxamides as potent and selective CCK1R agonists for the treatment of obesity” (Bioorg Med Chem Lett, 2008)
